Reference: ChEMBL document CHEMBL4152279, “Synthesis, cytotoxic evaluation and target identification of thieno[2,3-d]pyrimidine derivatives with a dithiocarbamate side chain at C2 position” (Eur J Med Chem, 2018)
Active and inactive are the calls of the source. The rule behind the calls is not given here.

How the values were obtained:
A549 [1] = test: Cell cycle arrest in human A549 cells assessed as accumulation at S phase at 0.1 uM after 24 hrs by propidium iodide staining based flow cytometry (reference value: 32.37 +/- 1.23%); format: functional
A549 [2] = test: Antiproliferative activity against human A549 cells after 72 hrs by MTS assay; format: functional, cell-based; conditions: A549, 72 h
Procedure, shortened: (§1)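 MTS read-out (CellTiter 96 AQueous One) of proliferation in A549 or HCT-116 cells grown in DMEM with 10% FBS at 37 °C, 5% CO2. Taxol-resistant A549 cells were exposed for 72 h. Compounds were screened at 30 μM versus vehicle, with ≥50% inhibition counted active. Actives were then tested over a concentration range for IC50. Triplicate wells, three independent experiments, mean ± SD.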

A549 [3] = test: Cell cycle arrest in human A549 cells assessed as accumulation at G2/M phase at 0.1 uM after 24 hrs by propidium iodide staining based flow cytometry (reference value: 20.95 +/- 0.8%); format: functional
A549 [4] = test: Cell cycle arrest in human A549 cells assessed as accumulation at G0/G1 phase at 0.1 uM after 24 hrs by propidium iodide staining based flow cytometry (reference value: 46.39 +/- 1.75%); format: functional
A549 [5] = test: Activation of spindle assembly checkpoint in human A549 cells assessed as mitotic index by measuring cells positive for histone H3 phosphorylation at Ser10 residue at 340 nM after 4 hrs by FITC staining based immunofluorescence assay (reference value: 3.3 +/- 0.17); format: functional
A549 [6] = test: Activation of spindle assembly checkpoint in human A549 cells assessed as mitotic index by measuring cells positive for histone H3 phosphorylation at Ser10 residue at 340 nM after 2 hrs by FITC staining based immunofluorescence assay (reference value: 2.67 +/- 0.21); format: functional
Sus scrofa [7] = organism: Sus scrofa; test: Inhibition of porcine tubulin polymerization at 10 uM after 60 mins by spectrometric method
Procedure, shortened: (§2)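 Purified tubulin was incubated at 37 °C with compound at 5, 10 or 20 μM, with DMSO as vehicle. Polymerization was followed as the rise in absorbance at 340 nm over 60 min. Taxol (10 μM) and nocodazole (10 μM) served as controls. Three independent experiments were run.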

A549 [8] = test: Activation of spindle assembly checkpoint in human A549 cells assessed as mitotic index by measuring cells positive for histone H3 phosphorylation at Ser10 residue at 340 nM after 16 hrs by FITC staining based immunofluorescence assay (reference value: 3.23 +/- 0.15); format: functional
A549 [9] = test: Activation of spindle assembly checkpoint in human A549 cells assessed as mitotic index by measuring cells positive for histone H3 phosphorylation at Ser10 residue at 340 nM after 8 hrs by FITC staining based immunofluorescence assay (reference value: 3.17 +/- 0.15); format: functional
A549 [10] = test: Induction of DNA damage in human A549 cells assessed as increase in CHK1 phosphorylation level after 12 hrs by immunoblot analysis; format: functional, cell-based
Procedure, shortened: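 A549 cells treated 12 h, with camptothecin (2 μM, 2 h) and DMSO as comparators. Total lysates immunoblotted for γ-H2AX and pS345 CHK1.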

A549 [11] = test: Induction of DNA damage in human A549 cells assessed as increase in gamma-H2AX level after 12 hrs by immunoblot analysis; format: functional, cell-based
Procedure, shortened: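 A549 cells treated for 12 h, with DMSO as diluent; camptothecin at 2 μM for 2 h served as positive control. Total cell lysates were immunoblotted for γ-H2AX (Ser139 phosphorylated H2AX) and pS345 CHK1. Immunofluorescence for γ-H2AX foci with DAPI counterstain was run in parallel.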

A549 [12] = test: Cell cycle arrest in human A549 cells assessed as accumulation at G2/M phase after 24 hrs by propidium iodide staining based flow cytometry; format: functional
HCT-116 [13] = test: Cytotoxicity against human HCT116 cells at 30 uM by MTS assay relative to control; format: functional; procedure, shortened: as §1
A549 [14] = test: Activation of spindle assembly checkpoint in human A549 cells assessed as cells positive for histone H3 phosphorylation at Ser10 residue by measuring mitotic cell population at cytotoxic IC50 after 16 hrs by propidium iodide staining based flow cytometry (reference value: 6.9%); format: functional
A549 [15] = test: Activation of spindle assembly checkpoint in human A549 cells assessed as increase in histone H3 phosphorylation at Ser10 residue at cytotoxic IC50 after 12 to 24 hrs by immunoblot analysis; format: functional, cell-based
A549 [16] = test: Cell cycle arrest in human A549 cells assessed as accumulation at S phase at 0.5 times cytotoxic IC50 after 24 hrs by propidium iodide staining based flow cytometry (reference value: 32.37 +/- 1.23%); format: functional
A549 [17] = test: Activation of spindle assembly checkpoint in human A549 cells assessed as mitotic index by measuring cells positive for histone H3 phosphorylation at Ser10 residue at cytotoxic IC50 after 8 hrs by FITC staining based immunofluorescence assay (reference value: 3.17 +/- 0.15); format: functional
HeLa = test: Cytotoxicity against human HeLa cells at 30 uM by MTS assay; format: functional, cell-based
A549 [18] = test: Cell cycle arrest in human A549 cells assessed as accumulation at G2/M phase at cytotoxic IC50 after 24 hrs by propidium iodide staining based flow cytometry (reference value: 20.95 +/- 0.8%); format: functional
A549 [19] = test: Activation of spindle assembly checkpoint in human A549 cells assessed as mitotic index by measuring cells positive for histone H3 phosphorylation at Ser10 residue at cytotoxic IC50 after 4 hrs by FITC staining based immunofluorescence assay (reference value: 3.3 +/- 0.17); format: functional
A549 [20] = test: Cell cycle arrest in human A549 cells assessed as accumulation at S phase at cytotoxic IC50 after 24 hrs by propidium iodide staining based flow cytometry (reference value: 32.37 +/- 1.23%); format: functional
A549 [21] = test: Activation of spindle assembly checkpoint in human A549 cells assessed as mitotic index by measuring cells positive for histone H3 phosphorylation at Ser10 residue at cytotoxic IC50 after 2 hrs by FITC staining based immunofluorescence assay (reference value: 2.67 +/- 0.21); format: functional
A549 [22] = test: Activation of spindle assembly checkpoint in human A549 cells assessed as cells positive for histone H3 phosphorylation at Ser10 residue by measuring mitotic cell population at cytotoxic IC50 after 8 hrs by propidium iodide staining based flow cytometry (reference value: 6.9%); format: functional
A549 [23] = test: Cell cycle arrest in human A549 cells assessed as accumulation at G0/G1 phase at cytotoxic IC50 after 24 hrs by propidium iodide staining based flow cytometry (reference value: 46.39 +/- 1.75%); format: functional
A549 [24] = test: Cell cycle arrest in human A549 cells assessed as accumulation at G0/G1 phase at 0.5 times cytotoxic IC50 after 24 hrs by propidium iodide staining based flow cytometry (reference value: 46.39 +/- 1.75%); format: functional
A549 [25] = test: Activation of spindle assembly checkpoint in human A549 cells assessed as cells positive for histone H3 phosphorylation at Ser10 residue by measuring mitotic cell population at cytotoxic IC50 after 2 hrs by propidium iodide staining based flow cytometry (reference value: 6.9%); format: functional
Sus scrofa [26] = organism: Sus scrofa; test: Inhibition of porcine tubulin polymerization after 60 mins by spectrometric method; procedure, shortened: as §2
A549 [27] = test: Cell cycle arrest in human A549 cells assessed as accumulation at G2/M phase at 0.5 times cytotoxic IC50 after 24 hrs by propidium iodide staining based flow cytometry (reference value: 20.95 +/- 0.8%); format: functional
A549 [28] = test: Cell cycle arrest in human A549 cells assessed as accumulation at G2/M phase at 1.5 times cytotoxic IC50 after 24 hrs by propidium iodide staining based flow cytometry (reference value: 20.95 +/- 0.8%); format: functional
HT-29 = test: Cytotoxicity against human HT-29 cells at 30 uM by MTS assay; format: functional, cell-based
A549 [29] = test: Cell cycle arrest in human A549 cells assessed as accumulation at G0/G1 phase at 1.5 times cytotoxic IC50 after 24 hrs by propidium iodide staining based flow cytometry (reference value: 46.39 +/- 1.75%); format: functional
A549 [30] = test: Activation of spindle assembly checkpoint in human A549 cells assessed as cells positive for histone H3 phosphorylation at Ser10 residue by measuring mitotic cell population at cytotoxic IC50 after 4 hrs by propidium iodide staining based flow cytometry (reference value: 6.9%); format: functional
A549 [31] = test: Cell cycle arrest in human A549 cells assessed as accumulation at S phase at 1.5 times cytotoxic IC50 after 24 hrs by propidium iodide staining based flow cytometry (reference value: 32.37 +/- 1.23%); format: functional
A549 [32] = test: Cytotoxicity against human A549 cells at 30 uM by MTS assay relative to control; format: functional; procedure, shortened: as §1
A549 [33] = test: Cytotoxicity against human A549 cells by MTS assay; format: functional, cell-based; procedure, shortened: as §1
HCT-116 [34] = test: Cytotoxicity against human HCT116 cells by MTS assay; format: functional, cell-based; procedure, shortened: as §1
A549 [35] = test: Induction of DNA damage in human A549 cells assessed as gamma-H2AX foci formation after 12 hrs by DAPI staining based immunofluorescence assay; format: functional, cell-based
Procedure, shortened: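 A549 cells treated 12 h, with camptothecin (2 μM, 2 h) and DMSO as comparators. Cells fixed and immunostained with mouse monoclonal anti-γ-H2AX, nuclei counterstained with DAPI, foci examined by immunofluorescence.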

A549 [36] = test: Activation of spindle assembly checkpoint in human A549 cells assessed as mitotic index by measuring cells positive for histone H3 phosphorylation at Ser10 residue at cytotoxic IC50 after 16 hrs by FITC staining based immunofluorescence assay (reference value: 3.23 +/- 0.15); format: functional
MDA-MB-231 = test: Cytotoxicity against human MDA-MB-231 cells at 30 uM by MTS assay; format: functional, cell-based
MCF7 = test: Cytotoxicity against human MCF7 cells at 30 uM by MTS assay; format: functional, cell-based
A549 [37] = test: Activation of spindle assembly checkpoint in human A549 cells assessed as increase in BubR1 phosphorylation at cytotoxic IC50 after 6 to 24 hrs by immunoblot analysis; format: functional, cell-based

In the case of `CC(=O)O[C@H]1C(=O)[C@@]2(C)[C@H]([C@H](OC(=O)c3ccccc3)[C@]3(O)C[C@H](OC(=O)[C@H](O)[C@@H](NC(=O)c4ccccc4)c4ccccc4)C(C)=C1C3(C)C)[C@]1(OC(C)=O)CO[C@@H]1C[C@@H]2O` [PACLITAXEL], the Activity (A549 [1]) is reported as 24.56%, the IC50 (A549 [2]) is reported as > 30 µM and the Activity (A549 [3]) is reported as 74.17%. It also gave an Activity (A549 [4]) of 5.86%.

For `COC(=O)Nc1nc2cc(C(=O)c3cccs3)ccc2[nH]1` [NOCODAZOLE], the Activity_index (A549 [5]) was 14.57, the Activity_index (A549 [6]) was 9.83 and the inhibition (Sus scrofa [7]) was “Active”. For the same molecule, the Activity_index (A549 [8]) was 57.93 and the Activity_index (A549 [9]) was 28.57.

With `Cc1cc2c(=O)[nH]c(CSC(=S)NCc3ccc(C#N)cc3)nc2s1` the Activity (A549 [10]) was “inactive”, the Activity (A549 [11]) was “inactive” and the Activity (A549 [12]) was “Dose-dependent effect”. For the same molecule, the Activity (HCT-116 [13]) was “>=50%”, the Activity (A549 [14]) was 19.5% and the Activity (A549 [15]) was “Active”. The Activity (A549 [16]) was 30.89%, the Activity_index (A549 [17]) was 15.6 and the Activity (HeLa) was “inactive”. It also gave an Activity (A549 [18]) of 55.74%, an Activity_index (A549 [19]) of 9.67 and an Activity (A549 [20]) of 19.85%. The Activity_index (A549 [21]) was 6.63, the Activity (A549 [22]) was 13.7% and the Activity (A549 [23]) was 24.24%. It also gave an Activity (A549 [24]) of 43.91%, an Activity (A549 [25]) of 6.9% and an IC50 (A549 [2]) of 7.31 µM. The inhibition (Sus scrofa [26]) was “Dose-dependent effect”, the Activity (A549 [27]) was 23.59% and the Activity (A549 [28]) was 61.89%. For the same molecule, the Activity (HT-29) was “inactive”, the Activity (A549 [29]) was 17% and the Activity (A549 [30]) was 10.2%. For the same molecule, the Activity (A549 [31]) was 18.45%, the Activity (A549 [32]) was “>=50%” and the IC50 (A549 [33]) was 4.78 µM. For the same molecule, the IC50 (HCT-116 [34]) was 22.6 µM, the Activity (A549 [35]) was “inactive” and the Activity_index (A549 [36]) was 19.17. The Activity (MDA-MB-231) was “inactive”, the Activity (MCF7) was “inactive” and the Activity (A549 [37]) was “Active”.
